NF-kB neuron act = NF-kB expression increase, human neuronal cells; NF-kB reporter expression; stronger effect = higher value; fold change at 12.5 µM; 190,000 tested, 1.6% active; AID 1239; in the data active = fold change above about 3.3
STAT1 act = STAT1 signaling activation | NIH 3T3 STAT1-luciferase reporter, IFN-gamma, luminescence; 100% = IFN-gamma alone, no compound | activation (% of control), % at 5.5 µM | 200,000 tested, 2.6% active;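 active = activation above the screen-wide mean activation plus 3 SD, cut at about 130% in these data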;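 note: raw ratio to IFN-gamma control signal so 100% means no change and 0% no light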
APP 5'UTR act = APP 5'UTR luciferase reporter activation; SH-SY5Y APP 5'UTR luciferase reporter, luminescence; zero percent = DMSO vehicle wells; 190,000 tested, 1% active; activation, % at 2 µM;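 active = activation above a set limit, based on mean plus 3 SD of controls, cut at about 140% in these data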
STAT1 blocker = inhibitors of IFN-gamma induced STAT1 signaling | inhibition, % at 5.5 µM | AID 920 | NIH 3T3 STAT1-luciferase reporter, luminescence | 200,000 tested, 0.35% active;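 active = inhibition above a set limit, the mean inhibition across all tested compounds plus 3 SD, cut at about 34% in these data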;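 note: 0% = IFN-gamma with DMSO and 100% = IFN-gamma with 300 µM nifuroxazide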
STAT3 inh-1 = reduces IL-6 driven STAT3 reporter signal. U3A cells, IL-6 STAT3-luciferase reporter, luminescence; host cell line lacks STAT1. inhibition, % at 5.5 µM. 190,000 tested, 0.89% active;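 active = inhibition above the mean inhibition across all screened compounds plus 3 SD, cut at about 44% in these data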;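 note: 0% = DMSO only wells and 100% = 100 µM nifuroxazide control wells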
STAT3 activator = activators of IL-6 induced STAT3 signaling | U3A cells, IL-6 STAT3-luciferase reporter, luminescence; 100% = signal with IL-6 EC80 alone | activation (% of control), % at 5.6 µM | 190,000 tested, 0.91% active | AID 871;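 active = activation above the screen-wide mean of compound activation plus 3 SD, cut at about 130% in these data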;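 note: 0% = background luminescence of wells with medium and substrate only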
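Test system: human U3A cells carrying STAT3-luciferase construct; control set: IL-6-only wells as 100% reference; timing: compound pre-incubation 1 h before IL-6, then 6 h stimulation at 37 °C; also added: IL-6 stimulus at 33 ng/mL final; evaluation: % activation versus median of IL-6-stimulated wells; detection: reporter luminescence signal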
STAT3 inh-2 = STAT3 inhibition, confirmation assay | shares compounds with STAT3 inh-1 | U3A cells, IL-6 STAT3 luciferase reporter, luminescence; cell line lacks STAT1 | inhibition, % at 5.7 µM | 1,200 tested, 45% active;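 active = inhibition above the hit cutoff computed for the primary STAT3 screen, cut at about 44% in these data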;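 note: 0% = IL-6 plus DMSO and 100% = IL-6 plus nifuroxazide control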
NFkB inh 2 = counter-screen for STAT3 inhibitors: NF-kappaB inhibition | shares compounds with STAT3 inh-1 | HEK293T NF-kB luciferase reporter, TNF-alpha induced | inhibition, % at 5.7 µM | 1,200 tested, 36% active;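 active = inhibition above the mean of solvent-only control wells plus 3 SD, cutoff set per campaign, cut at about 13% in these data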;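 note: 0% = TNF-alpha with DMSO and 100% = TNF-alpha with MG high control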
STAT1 inh STAT3c = counter-screen for STAT3 inhibitors: STAT1 inhibition. shares compounds with STAT3 inh-1. NIH 3T3 STAT1-luciferase reporter, IFN-gamma induced, luminescence. inhibition, % at 5.7 µM. 1,200 tested, 27% active;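 active = inhibition above the mean plus 3 SD of solvent-only control wells, limit set per screening run, cut at about 16% in these data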;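 note: 0% = DMSO with IFN-gamma and 100% = nifuroxazide control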
* marks the source's active call; other numbers are inactive results. Compounds with a hit are over-represented: about 5.1% of the library has one in this group of screens.

For O=S(=O)(NCC1CCCO1)c1ccc(-c2ccc(S(=O)(=O)NCC3CCCO3)cc2)cc1 (centres undefined) the results were NF-kB neuron act 1.1, STAT1 act 76, APP 5'UTR act -6, STAT1 blocker 25, STAT3 inh-1 78*, STAT3 activator 38, STAT3 inh-2 84*, NFkB inh 2 33* and STAT1 inh STAT3c 22*.
For Cc1cc(-c2ccccc2)n2ncc(-c3ccccc3)c2n1 the results were NF-kB neuron act 1.4, STAT1 act 143*, APP 5'UTR act 166*, STAT1 blocker -49, STAT3 inh-1 50*, STAT3 activator 60, STAT3 inh-2 0, NFkB inh 2 -15 and STAT1 inh STAT3c -134.
`Nc1ccc(-c2cnc(-c3ccc(N)cc3)nc2)cc1` gave NF-kB neuron act 4.8*, STAT1 act 137*, APP 5'UTR act 126, STAT1 blocker -40, STAT3 inh-1 49*, STAT3 activator 59, STAT3 inh-2 5, NFkB inh 2 -33 and STAT1 inh STAT3c -106.
Screening CC(C)(C)c1csc(NC(=O)Cc2cccs2)n1 returned NF-kB neuron act 1.1, STAT1 act 109, APP 5'UTR act 12, STAT1 blocker -14, STAT3 inh-1 19 and STAT3 activator 88.
CC(C)(C)c1ccc(C(=O)N/N=C/c2cccc(Cl)c2)cc1 was read as NF-kB neuron act 2, STAT1 act 121, STAT1 blocker -23, STAT3 inh-1 7 and STAT3 activator 93.
Screening O=C(Nc1ccn(Cc2ccccc2F)n1)c1ccc(COc2ccccc2Cl)cc1 returned NF-kB neuron act 0.65, STAT1 act 102, APP 5'UTR act -13, STAT1 blocker -3, STAT3 inh-1 46*, STAT3 activator 64, STAT3 inh-2 46*, NFkB inh 2 7 and STAT1 inh STAT3c 5.
`CN(C)c1nc(N(C)C)nc(N(C#N)CN2C(=O)c3ccccc3C2=O)n1` gave NF-kB neuron act 0.9, STAT1 act 93, APP 5'UTR act -4, STAT1 blocker 8, STAT3 inh-1 -2 and STAT3 activator 101.
Screening CCCCc1ccc(Nc2ncnc3nc[nH]c23)cc1 returned NF-kB neuron act 2.9, STAT1 act 93, APP 5'UTR act 100, STAT1 blocker 8, STAT3 inh-1 52*, STAT3 activator 63, STAT3 inh-2 41, NFkB inh 2 -18 and STAT1 inh STAT3c 2.
For Cn1ncc(Cl)c1C(=O)N1CCCc2ccccc21 the results were NF-kB neuron act 0.99, STAT1 act 98, APP 5'UTR act 15, STAT1 blocker 2, STAT3 inh-1 1 and STAT3 activator 99.
`Cc1cccc2cc(CN(CCN3CCOCC3)C(=O)NCc3ccccc3)c(=O)[nH]c12` gave NF-kB neuron act 1.1, STAT1 act 100, APP 5'UTR act -7, STAT1 blocker 0, STAT3 inh-1 3 and STAT3 activator 101.
For CC1CCC(NC(=O)C(NC(=O)c2ccccc2)C(C)C)CC1 (centres undefined) the results were NF-kB neuron act 0.92, STAT1 act 100, APP 5'UTR act -3, STAT1 blocker -1, STAT3 inh-1 4 and STAT3 activator 108.
`Cc1cc(C(=O)CSc2nnc(-c3ccccc3F)o2)c(C)n1Cc1cccs1` gave NF-kB neuron act 0.83, STAT1 act 90, APP 5'UTR act 14, STAT1 blocker 11, STAT3 inh-1 6 and STAT3 activator 97.
For COC(=O)CCC(=O)Nc1cccc([N+](=O)[O-])c1 the results were NF-kB neuron act 1.2, STAT1 act 106, APP 5'UTR act -1, STAT1 blocker -6, STAT3 inh-1 6 and STAT3 activator 102.
O=C(CSCCO)Nc1ccc(C23CC4CC(CC(C4)C2)C3)cc1 was read as NF-kB neuron act 0.9, STAT1 act 124, APP 5'UTR act -9, STAT1 blocker -18, STAT3 inh-1 44*, STAT3 activator 66, STAT3 inh-2 33, NFkB inh 2 22* and STAT1 inh STAT3c -29.
CC(=O)Nc1ccc(S(=O)(=O)Oc2ccc(N3C(=O)C4CCCCC4C3=O)cc2)cc1 (centres undefined) was read as NF-kB neuron act 0.94, STAT1 act 84, APP 5'UTR act 5, STAT1 blocker 17, STAT3 inh-1 73*, STAT3 activator 43, STAT3 inh-2 61*, NFkB inh 2 20* and STAT1 inh STAT3c 19*.
Screening COc1ccc(CNC(=O)OCCN2CCN(Cc3ccccc3)CCC2=O)cc1 returned NF-kB neuron act 1.1, STAT1 act 95, APP 5'UTR act -10, STAT1 blocker 5, STAT3 inh-1 -1 and STAT3 activator 98.
`Cc1nn(-c2ccccc2)c(Cl)c1/C=N/Nc1nnc(C)c(=O)[nH]1` gave NF-kB neuron act 1.8, STAT1 act 98, APP 5'UTR act 13, STAT1 blocker 1, STAT3 inh-1 0 and STAT3 activator 102.
Screening Cc1c(C(=O)N2CCN(c3ccc(F)cc3)CC2)sc2nc(-c3ccccc3)cn12 returned NF-kB neuron act 1.1, STAT1 act 101, APP 5'UTR act 18, STAT1 blocker -1, STAT3 inh-1 12 and STAT3 activator 94.
For CCN(CC)c1ccc2cc(-c3nc4ccccc4[nH]3)c(=O)oc2c1 the results were NF-kB neuron act 1.6, STAT1 act 78, APP 5'UTR act 185*, STAT1 blocker 25, STAT3 inh-1 99*, STAT3 activator 21, STAT3 inh-2 76*, NFkB inh 2 50* and STAT1 inh STAT3c 17*.
Screening O=C(Nc1ncc(Cc2cccc(Cl)c2)s1)c1cccs1 returned NF-kB neuron act 3, STAT1 act 124, APP 5'UTR act 65, STAT1 blocker -26, STAT3 inh-1 12 and STAT3 activator 92.
For Clc1ccc(CSc2nnc(Cn3cnc4ccccc43)o2)cc1 the results were NF-kB neuron act 0.82, STAT1 act 102, APP 5'UTR act 5, STAT1 blocker 12, STAT3 inh-1 63*, STAT3 activator 48, STAT3 inh-2 45*, NFkB inh 2 12 and STAT1 inh STAT3c 8.
`COc1ccc(C2C(C#N)=C(C)NC(C)=C2C(=O)OC(C)C)c(OC)c1` (centres undefined) gave NF-kB neuron act 1.1, STAT1 act 102, APP 5'UTR act -10, STAT1 blocker -4, STAT3 inh-1 12 and STAT3 activator 98.
COc1cccc(C(=O)Oc2ccc3c(C)cc(=O)oc3c2C(C)=O)c1 was read as NF-kB neuron act 1.2, STAT1 act 100, APP 5'UTR act 2, STAT1 blocker 0, STAT3 inh-1 12 and STAT3 activator 97.

Assay outcomes (PubChem)
